# High-throughput results (PubChem)
# Runt-SMMHC FRET: inhibitors of RUNX1 Runt–CBFb-SMMHC binding, primary screen, biochemical, FRET, Cerulean-Runt, Venus-CBFb-SMMHC, uHTS; Runt-related transcription factor 1 (Homo sapiens) + Core-binding factor subunit beta …; Cerulean-Runt/Venus-CBFb-SMMHC FRET ratio 530/480, 1 h; inhibition, % at 20 µM; 0.74% of 220,000 active;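 active = mean inhibition across duplicate retests at 20 µM reaching about 50%, limit read from the data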;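 also: 0% = DMSO wells and 100% = wells with excess untagged CBFb-SMMHC; inhibitors lower the FRET ratio by blocking Runt binding to CBFb-SMMHC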
# Target sequence (Q01196 whole entry, looked up): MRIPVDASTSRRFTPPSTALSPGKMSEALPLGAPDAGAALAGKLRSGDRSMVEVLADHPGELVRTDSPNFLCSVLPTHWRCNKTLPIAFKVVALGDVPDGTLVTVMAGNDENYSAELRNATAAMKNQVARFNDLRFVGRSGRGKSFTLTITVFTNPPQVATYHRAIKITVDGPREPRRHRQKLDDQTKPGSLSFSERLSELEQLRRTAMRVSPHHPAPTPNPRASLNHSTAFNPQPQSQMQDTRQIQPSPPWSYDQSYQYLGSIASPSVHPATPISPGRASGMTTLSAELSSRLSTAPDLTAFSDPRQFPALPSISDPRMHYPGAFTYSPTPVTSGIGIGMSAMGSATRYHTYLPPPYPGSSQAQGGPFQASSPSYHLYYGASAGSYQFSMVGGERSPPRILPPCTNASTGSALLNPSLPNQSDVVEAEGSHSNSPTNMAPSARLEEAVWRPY
# Target sequence (Q13951 whole entry, looked up): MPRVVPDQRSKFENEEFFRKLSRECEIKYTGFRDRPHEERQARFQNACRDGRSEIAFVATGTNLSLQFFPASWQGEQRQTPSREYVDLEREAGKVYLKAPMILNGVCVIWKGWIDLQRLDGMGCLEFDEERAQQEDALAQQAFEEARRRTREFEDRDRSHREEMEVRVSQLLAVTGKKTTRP
# Pemphigus Ab inh: inhibitors of pemphigus antibody binding to DSG3, primary screen, biochemical, bead-based, flow cytometry, scFv-GFP | Desmoglein-3 (Homo sapiens), P32926 | 0.48% of 310,000 active | binding (percent of control), % at 10 µM | AID 588358, 2011 | DSG3-coupled beads, scFv-anti-DSG3-GFP binding; hits give low values;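 active = binding more than 3 SD below its plate's average and above zero; inconclusive = below that plate limit but binding exactly zero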;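 also: hits lower antibody fragment binding to DSG3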
# Runt-CBFb FRET: inhibitors of RUNX1 Runt–CBFb binding, primary screen, biochemical, FRET, Cerulean-Runt, Venus-CBFb, uHTS | Runt-related transcription factor 1 (Homo sapiens) + Core-binding factor subunit beta … | Cerulean-Runt/Venus-CBFb FRET ratio 530/480, 1 h | inhibition, % at 20 µM | 0.46% of 220,000 active | AID 1496, 2009;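 active = inhibition over about 50% at 20 µM in the single-dose screen, limit read from the data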;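 also: 0% = DMSO wells and 100% = excess unlabeled CBFb competitor control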
#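 System: Cerulean-labeled Runt domain protein | Quantity: 100 nM of each labeled protein | Schedule: 1 h compound exposure, room temperature | Detection: Fluorescence energy transfer, 422 nm excitation, 530/480 nm emission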
# Hck-Nef inh: inhibitors of Nef-activated human Hck kinase, primary screen, biochemical, Z-Lyte FRET, 384-well, Hck-YEEI. Tyrosine-protein kinase HCK (Homo sapiens), P08631. Recombinant Hck-YEEI plus Nef, Z-Lyte FRET kinase assay. inhibition, % at 20 µM. 0.68% of 220,000 active;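 active = Hck-Nef kinase inhibition above about 50%, limit read from the data; inactive = inhibition below that limit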;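 also: 0% = DMSO with Hck plus Nef and 100% = Hck alone without Nef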
# RanGTP-Imp inh: inhibitors of RanGTP-importin-beta interaction, primary screen, biochemical, FRET, CFP-Ran, YFP-importin-beta, homogeneous; Ran GTPase (GTP-bound) - importin-beta complex; cell-free CFP-Ran/YFP-importin-beta FRET ratio; inhibition, % (no concentration beside the values); 1.1% of 300,000 active; AID 2216, 2009;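 active = more than half of the replicate wells show a fall in the fluorescence ratio signal beyond about 16%, limit read from the data, passing the limit was not always enough; inconclusive = exactly half of the replicate wells pass the set limit; inactive = fewer than half of replicates pass the limit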;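 also: 0% = DMSO wells and 100% = Ran loaded with GDP instead of GTP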
# pCIP destab: p/CIP-EGFP fusion destabilizers, primary screen, fluorescence, F442A cells; 0.01% of 290,000 active; 16 h; decrease of EGFP signal, % at 10 µM;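 active = EGFP signal decrease of at least 30% at 10 µM or well 3 SD below plate mean, unless failing retest; inactive = the rest, including hits failing retest or dose response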
# * marks the source's active call; other numbers are inactive results; u = inconclusive; x = no result shown; ! = not active in a repeat. Only some compounds are listed: those with a hit (about 2.1% of all), similar ones and a draw of the others.
SMILES,Runt-SMMHC FRET,Pemphigus Ab inh,Runt-CBFb FRET,Hck-Nef inh,RanGTP-Imp inh,pCIP destab
O=C(CNc1ccccc1)N/N=C/c1cc([N+](=O)[O-])ccc1N1CCCC1,-28.2,103.1,-5.7,3.0,-0.4,-2.4
Cc1c(Cl)cn2c(=O)cc(CN3CCN(c4ccc(F)cc4)CC3)nc2c1Cl,-3.6,x,0.3,7.8,-3.8,-0.6
COc1cccc(C(=O)Nc2nnc(-c3ccccc3)s2)c1,x,98.1,x,x,2.4,0.0
Cc1ccc(C)c(NC(=O)CN(C)C(=O)c2ccc3[nH]c4c(c3c2)CC(C)CC4)c1 (configuration not stated),x,96.5,x,x,25.8*,x
COc1cc(-c2noc(C)c2C(=O)NCCCN2CCOCC2)cc(OC)c1OC,x,100.0,x,x,x,x
CC(=O)c1sc(-c2ccccc2)cc1NS(=O)(=O)c1ccc(C)cc1,32.9,113.0,14.7,-2.0,8.5,-15.0
COc1ccc(-n2c(SCC(=O)Nc3nccs3)nnc2-c2ccc(Cl)cc2)cc1,x,-1.0*,x,x,x,x
CC(=O)Nc1cccc(-c2csc(Nc3cc(C)ccn3)n2)c1,-11.5,99.5,-0.1,2.2,-5.5,-10.4
O=C(O)Cn1c(O)c(C=Nc2ccccc2)sc1=S,73.1*,x,31.5,-0.2,31.0*!,-8.1
Cc1ccc(OCC(=O)Nc2cccnc2Cl)cc1C,x,120.5,x,x,3.1,-3.5
O=C(CN1C(=O)NC(Cc2ccccc2)C1=O)Nc1ccc(F)c(Cl)c1 (configuration not stated),x,105.7,x,x,x,x
Cc1cc(Nc2ccccc2)nc(N2CCN(C(=O)c3ccc4c(c3)OCO4)CC2)n1,x,96.0,x,x,1.0,x
COC(=O)c1c(NC(=O)C2CC2)sc2c1CCN(C(C)=O)C2,-7.8,100.1,0.3,6.9,1.2,-1.6
CCn1c(=N)c(S(=O)(=O)c2ccc(Cl)cc2)cc2c(=O)n3ccccc3nc21,x,x,x,20.3,2.3,-8.2
C/C(=N/NC(=O)c1cc(-c2cccc([N+](=O)[O-])c2)n[nH]1)c1cccc(O)c1,-34.8,74.5*,-7.0,-2.0,3.8,-7.3
Cn1c(=O)c(C(=O)COC(=O)c2cc(-c3ccco3)nc3ccccc23)c(N)n(CC2CC2)c1=O,-12.8,x,-3.8,50.7*,2.1,-7.6
CCOC(=O)N1CCN(C(=O)/C=C/c2ccc([N+](=O)[O-])cc2)CC1,3.3,92.0,-0.8,-7.8,-2.4,-0.6
Cc1cc(C(=O)OCC(=O)Nc2ccc(S(N)(=O)=O)cc2)c2ccccc2n1,-7.8,105.6,0.4,25.1,-2.8,61.7*
COc1ccc(N2CC(C)Cn3c2nc2c3c(=O)n(CCc3ccccc3)c(=O)n2C)cc1 (configuration not stated),-1.0,93.2,-4.4,x,40.5*,-5.1
Brc1ccc(-c2cn3nc4c(nc3n2)CCCC4)cc1,-5.5,107.9,3.9,1.6,61.1*,-10.0
Cc1nc(SCC(=O)NCCc2ccccc2)n[nH]1,0.5,93.6,0.0,1.4,-1.1,-3.5
CC(=O)N(/N=C1\Sc2ccccc2C1=O)c1cccc(C)c1,-7.7,110.2,-6.3,-0.5,23.3*,-31.4
O=C(Nc1ccc2c(c1)OCO2)c1ccc(S(=O)(=O)NCC2CCCO2)cc1 (configuration not stated),2.0,100.9,0.2,15.3,-2.4,5.2
CC(=O)C1=C(C)NC(SCC(=O)c2ccc(Cl)cc2)=C(C#N)C1c1ccco1 (configuration not stated),-23.4,95.7,-1.3,2.6,-12.4,2.7
Cc1ccc(-c2cnc(-c3ccccc3C(=O)O)o2)cc1,x,113.1,x,x,2.4,-15.9
SMILES,Runt-SMMHC FRET,Pemphigus Ab inh,Runt-CBFb FRET,Hck-Nef inh,RanGTP-Imp inh,pCIP destab
Cc1ccc(S(=O)(=O)N2CCCC2CNC(=O)c2ccc(F)c(F)c2)cc1 (configuration not stated),x,104.1,x,x,0.9,x
O=C(C1=C(O)C(=O)N(CCN2CCOCC2)C1c1ccccn1)c1cccs1 (configuration not stated),12.9,x,12.5,1.4,25.6*,-6.6
COc1ccccc1N/N=C/c1c(CO)cnc(C)c1O,6.8,85.2,-1.2,2.5,1.9,6.8
Cc1ccccc1OCCOC(=O)c1cc(S(=O)(=O)N2CCCCC2)ccc1N1CCOCC1,x,97.8,x,x,x,x
Cc1cccc(N2CSC3=C(C#N)C(c4ccc(C)o4)CC(=O)N3C2)c1 (configuration not stated),19.4,x,23.4,80.1*,-5.5,-15.4
COC(=O)c1c(NC(=O)C(C)C)sc2c1CCN(Cc1ccccc1)C2,x,101.0,x,x,54.3*,2.0
COc1cc2c(cc1OC)CN(CC(=O)Nc1cccc(C)c1)CC2,20.8,103.9,7.2,2.0,31.6*,-20.4
COc1ccc(N2CC(C(=O)Nc3nnc(SCC(=O)N4CCCC4)s3)CC2=O)cc1 (configuration not stated),x,106.9,x,x,9.1,-6.6
CCOC(=O)N1CCN(C(=O)/C=C/c2ccc(C(C)(C)C)cc2)CC1,x,121.4,x,x,27.7*,-14.1
Cc1cc(C)n(-c2nc3ccccc3nc2N2CCN(S(=O)(=O)c3ccc4ccccc4c3)CC2)n1,12.4,88.8*,5.2,-0.2,13.5,6.3
N=c1c(S(=O)(=O)c2ccccc2)cc2c(=O)n3ccccc3nc2n1CC1CCCO1 (configuration not stated),61.3*,61.2,105.3*,15.0,x,-8.6
CCOC(=O)C1=C(COC(=O)c2ccc(Cl)nc2)NC(=O)NC1C (configuration not stated),x,15.3,x,x,x,x
COc1ccc(CCNC(=S)N2CCC(C(=O)c3ccc(F)cc3)CC2)cc1OC,26.9,100.1,-0.9,-2.6,6.9,-4.2
Cc1ccc(N(CC(=O)NC(C)(C)C)C(=O)CNC(=O)c2cccs2)c(C)c1,-3.5,80.6*,-1.6,22.2,1.6,-10.8
Cc1ccc(-c2nc3cnccn3c2Nc2c(C)cccc2C)o1,-47.3,102.7,-2.8,3.7,46.7*,-30.5
O=c1c(/C=C(\O)c2ccccc2)nc2ccccc2n1-c1ccccc1,-66.0,155.9,-101.2,-2.1,71.6*,-42.2
O=C(c1ccc(Cl)c([N+](=O)[O-])c1)N(Cc1ccco1)C1CCS(=O)(=O)C1 (configuration not stated),x,97.3,x,x,2.1,-0.4
Cc1cccc(/N=C/c2c(O)[nH]c3ccccc23)n1,-1.2,106.1,1.2,9.1,3.1,11.1
COCCCNC(=S)N1CCCN(c2nc3cc(C)ccc3cc2C#N)CC1,31.2,96.5,10.4,12.0,-8.0,2.0
CCCNC(=O)C1(S(=O)(=O)c2ccccc2)CC=CC1,x,107.5,x,x,4.7,7.8
COc1ccc(/C=N\NC(=O)c2ccc(Cn3cc(Br)c([N+](=O)[O-])n3)o2)c(OC)c1C,-3.1,64.5*,-0.8,15.8,0.4,-11.3
CC(C)(C)c1ccccc1NC(=O)NC1CCN(Cc2c(F)cccc2Cl)CC1,1.0,92.2,0.7,2.2,0.5,-0.2
